Assay outcomes deposited in PubChem BioAssay by Sanford-Burnham Center for Chemical Genomics.
SENP1 inh = blocks the human SENP1 SUMO protease catalytic domain | Q9P0U3 | recombinant SENP1 catalytic domain, CyPet-SUMO1-YPet FRET cleavage | inhibition, % at 10 µM | 360,000 tested, 0.21% active;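 active = inhibition at least 30% at 10 µM, raw YFP signal under a set limit, fluorescence ratio 0.5 to 1.5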;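 also: 0% = enzyme with DMSO and 100% = no enzyme wells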
Target sequence (Q9P0U3 419-644 limits assumed): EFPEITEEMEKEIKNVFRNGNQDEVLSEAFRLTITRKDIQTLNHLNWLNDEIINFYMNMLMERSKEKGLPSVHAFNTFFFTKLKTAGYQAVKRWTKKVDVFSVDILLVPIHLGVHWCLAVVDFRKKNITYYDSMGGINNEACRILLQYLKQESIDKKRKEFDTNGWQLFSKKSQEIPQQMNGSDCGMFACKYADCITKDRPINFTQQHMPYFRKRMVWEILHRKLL
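Test system: hSENP1 catalytic domain, recombinant; Amount: 20 pM final SENP1 enzyme; Medium: Tris pH 8 buffer plus EDTA, NaCl, BME, BSA, NP40, catalase; Schedule: 50 min enzyme reaction, room temperature, light-protected; Technique: FRET fluorescence in CFP and YFP emission channels; Controls: no-enzyme wells low, DMSO-plus-enzyme wells high control.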
Apaf-1 inh = human Apaf-1 inhibition; inhibition, % at 20 µM; reconstituted apoptosome caspase-3 activity, DEVD-Rh110 fluorescence; O14727; AID 489030; 330,000 tested, 0.71% active; active = inhibition of at least 40% at 20 µM;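 also: plate controls were DMSO wells for no effect and DEVD-CHO caspase inhibitor wells for full effect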
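System: reconstituted apoptosome with Apaf-1, cytochrome c, caspase-9, procaspase-3, dATP; Signal: Rh110 fluorescence intensity; Schedule: 30 min compound preincubation, 50 min activation, room temperature; Reagent: cytochrome c trigger plus (Z-DEVD)2-Rh110 caspase-3 substrate.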
SENP8 block-1 = inhibitors of human SENP8 protease | 360,000 tested, 0.64% active | inhibition, % at 20 µM | recombinant SENP8, Nedd8 substrate fluorescence | Q96LD8; in the data active = inhibition mostly above about 40%, no sharp cut-off; inactive = mostly below about 27%
SENP8 block-2 = inhibitors of human SENP8 protease; purified SENP8, Z-RLRGG-aminoluciferin cleavage, luminescence; inhibition, % at 10 µM; 330,000 tested, 1.2% active; Q96LD8; AID 2540; in the data active = inhibition above about 50%
SENP6 inh = inhibitors of human SENP6 protease | Q9GZR1 | Recombinant SENP6 catalytic domain, aminoluciferin luminescence | inhibition, % at 10 µM | 330,000 tested, 1.8% active;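 active = inhibition above about 50% at the single tested dose, limit read from the data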;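 also: plate controls were DMSO wells with enzyme for no effect and DMSO wells lacking enzyme for full effect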
SENP7 block = inhibitors of human SENP7 protease | Q9BQF6 | recombinant SENP7, Z-RLRGG-aminoluciferin luminescence, 40 min | inhibition, % at 5 µM | 330,000 tested, 1.5% active | AID 434973;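 active = inhibition above about 50% at the single test dose, limit read from the data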;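 also: plate controls were DMSO with enzyme for no effect and no enzyme buffer wells for full effect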
Target sequence (Q9BQF6 706-1050 limits assumed): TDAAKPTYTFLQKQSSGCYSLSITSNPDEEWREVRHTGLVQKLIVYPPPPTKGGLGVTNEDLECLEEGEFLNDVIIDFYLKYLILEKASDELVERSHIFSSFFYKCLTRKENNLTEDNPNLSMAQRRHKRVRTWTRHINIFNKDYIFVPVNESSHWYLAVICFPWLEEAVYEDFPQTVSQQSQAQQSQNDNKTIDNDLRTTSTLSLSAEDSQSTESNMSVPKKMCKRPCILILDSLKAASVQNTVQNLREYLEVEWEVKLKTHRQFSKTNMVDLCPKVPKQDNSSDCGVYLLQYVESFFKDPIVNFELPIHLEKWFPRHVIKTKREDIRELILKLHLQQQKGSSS
Active calls of the source: *; i = inactive; . = no result shown. Sampled rows, rich in hits. Any-hit rate of the full collection: about 2.9%.

SMILES	SENP1 inh	Apaf-1 inh	SENP8 block-1	SENP8 block-2	SENP6 inh	SENP7 block
Cc1ccc(C(=O)Nc2ccccc2[N+](=O)[O-])cc1S(=O)(=O)N1CCOCC1	2	8	8	-4	-2	4
Cc1[nH]n(-c2ccccc2)c(=O)c1N=Nc1ccc(F)cc1	2	10	38	6	-3	6
O=C(Nc1ccc(S(=O)(=O)O)cc1)c1ccc2c(c1)S(=O)(=O)c1ccccc1C2=O	2	20	19	-12	-12	9
COc1ccc(C=C2SC(=S)NC2=O)cc1	-6	.	25	.	.	.
O=C1CC(c2ccco2)CC(O)=C1C=Nc1cc(Cl)ccc1O (centres undefined)	37*	12	-280	-3	-24	2
Cc1cc(O)c2c(c1)C(=O)[C@@]13Oc4c5c(c(O)c6c(O)cc(C)cc46)C(=O)C[C@H](O)[C@H]5[C@@H]1[C@@H](O)CC(=O)C3=C2O	33*	.	-4	.	.	.
CCOc1ccccc1CNC(=O)C1CCN(c2nnc(C)c3c(C)n(-c4ccc(C)cc4)nc23)CC1	-2	41*	-381	-6	7	2
CCOc1ccc(NC(=O)CN(C)Cc2ccc3c(c2)OCO3)cc1S(=O)(=O)N1CCCC1	-1	22	1	-11	-18	-9
Cc1c(NC(=O)c2ccc(-c3ccccc3)cc2)cccc1C(=O)O	4	-9	28	93*	99*	96*
COc1ccc(NC(=S)NC(NC(=O)CCl)C(Cl)(Cl)Cl)c([N+](=O)[O-])c1 (centres undefined)	2	17	52*	-7	-15	9
CCOC(=O)c1sc2c(c1C)c(=O)n(Cc1ccccc1)c(=O)n2CCN(C)C	1	8	-5	6	14	-1
CCOC(=O)c1cnc(-c2ccccc2)nc1N(C)C	-1	1	10	5	18	3
CC(Nc1cccc2ccccc12)C(=O)N/N=C/c1ccc([N+](=O)[O-])cc1 (centres undefined)	3	25	-40	4	81*	46
COc1cc(SC)ccc1C(=O)N(CC(=O)Nc1ccccc1Br)Cc1ccco1	-2	17	-18	3	-4	-10
COc1ccc(OCC(=O)NC(=O)c2ccccc2OC)c([N+](=O)[O-])c1	0	6	4	1	0	-2
Cc1cc(NC(=O)/C(C#N)=C\c2ccc(-c3ccc(SC(F)F)cc3)o2)n(-c2ccccc2)n1	-24	.	-92	.	.	.
Cc1cc2nn(-c3ccc(F)cc3)nc2cc1N	-30	31	-335	70*	76*	6
COc1ccccc1N(C)S(=O)(=O)c1ccc(C(=O)Nc2cccc(S(=O)(=O)N3CCOCC3)c2)cc1	-2	.	11	.	.	.
Cc1cccc2cc3c(N)c(C(=O)Nc4ccc(N5CCOCC5)cc4)sc3nc12	65*	5	27	4	-13	1
CN(CC(=O)Nc1cccc(F)c1)C(=O)c1ccc2c(c1)OCCO2	-1	-5	11	16	19	3
O=C(Nc1ccc2ccccc2c1)C(c1ccccc1)n1c(=O)c(-c2cc3ccccc3[nH]2)nc2ccccc21 (centres undefined)	-19	.	-419	.	.	.
Cn1c(/C=C/c2ccc(Cl)cc2)c([N+](=O)[O-])c(=O)n(C)c1=O	34*	15	5	10	-1	8
C[C@@H]1OC(Nc2ccc(N=Nc3ccccc3)cc2)[C@H](O)[C@H](O)[C@H]1O (some centres undefined)	1	-17	40*	-3	-1	2
O=S(=O)(c1ccsc1)N1CC=C(c2ccccc2)CC1	0	18	0	-3	-13	-8
COc1ccc(C2C(C#N)=C(/N=C/N3CCN(C)CC3)OC3=C2C(=O)CC(C)(C)C3)cc1OC (centres undefined)	0	-15	5	-7	-27	50*
SMILES	SENP1 inh	Apaf-1 inh	SENP8 block-1	SENP8 block-2	SENP6 inh	SENP7 block
Cc1cc(=O)n2[nH]c(-c3ccccc3)cc2n1	0	2	-74	-12	12	6
Cc1ccc(C(=O)OCC(=O)Nc2cc(Cl)ccc2C#N)o1	-1	.	13	.	.	.
COc1cccc(/C(C)=N/NC(=O)c2ccc(N(C)C)cc2)c1	1	7	-67	55*	69*	45
CCC(=O)N(CC)Cc1cc(=O)[nH]c2ccccc12	3	5	-4	-3	4	-7
Cc1nn(-c2ccccc2)c(Cl)c1/C=N/Nc1nc2ccccc2[nH]1	0	-9	9	16	52*	85*
NS(=O)(=O)c1ccc(N/N=C/c2ccc(O)c(O)c2O)c([N+](=O)[O-])c1	2	.	106*	.	.	.
Cc1cc(N)ccc1N1CCCC1	23	65*	30	2	2	3
O=C(O/N=C/c1ccc2c(c1)OCO2)c1ccccc1Cl	.	13	.	84*	86*	80*
Cc1ccc(S(=O)(=O)N(C)c2ccc(OC(=O)CN3C(=O)NC4(CCCC4)C3=O)cc2)cc1C	1	13	10	-4	-12	10
N#C/C(=C(/O)c1ccc(F)cc1)c1nc2ccccc2s1	-11	5	-2	82*	87*	51*
N#C/C(=N\Nc1ccc(S(=O)(=O)N2CCCCC2)cc1)C(N)=S	5	-2	45*	-2	1	1
CC(=O)N1CCc2c(sc(NC(=O)C3CC3)c2-c2nc3ccccc3s2)C1	-43	72*	-353	26	68*	26
C[C@]12c3[nH]c4ccccc4c3CCN1C(=O)C(CC(=O)NCCN1CCOCC1)C[C@@H]2C(=O)N1CCCCC1 (some centres undefined)	0	-15	-3	-2	-9	4
Cn1cccc1C(=O)C(=O)Nc1cccc(Cl)c1Cl	3	6	20	4	12	89*
Cc1nccc(-c2cccc(N/N=C(\C#N)C(=O)c3ccccc3)c2)n1	0	-14	38*	3	5	-1
O=C(Nc1ccccc1Cl)c1cc(C2CCCCN2C(=O)c2ccccc2)on1 (centres undefined)	-1	.	10	.	.	.
Cc1ccc(CNC(=O)c2ccc3c(=O)[nH]c4c(C(=O)NCC5CCCO5)sc(=S)n4c3c2)cc1 (centres undefined)	39*	11	28	-4	-6	-3
COc1ccc(CC(=O)Nc2nc(OCCN3CCCC3=O)cnc2-c2cccc(C(F)(F)F)c2)cc1	4	.	-16	.	.	.
CCCCCc1cc(=O)oc2c(C(CCN3CCCC(C)C3)c3ccc4c(c3)OCO4)c(OC)cc(OC)c12 (centres undefined)	-1	66*	-152	-17	-13	-4
CCOc1ccc(CCN2C(=O)C(=O)N([C@@H](Cc3ccccc3)CN3CCC[C@H]3CN3C(=O)C(=O)NC[C@@H]3CC(C)C)C[C@@H]2Cc2ccc(O)cc2)cc1	2	.	11	.	.	.
c1cn2c(-c3ccoc3)cncc2n1	-28	.	i	.	.	.
Cn1nc(C(C)(C)C)cc1C(=O)N1CCCCC1c1cc(C(=O)Nc2ccc(F)c(Cl)c2)no1 (centres undefined)	-1	.	10	.	.	.
